Rows were chosen to be rich in hits. Some 2.2% of all compounds tested hit in one or more screens of this group.
ARFGAP1 inhibitor – inhibitors of rat ARFGAP1 GAP activity, primary screen, biochemical, fluorescence polarization, GDP tracer | ADP-ribosylation factor GTPase-activating protein 1 (Rattus norvegicus), Q62848 | AID 651572, 2012 | Arfgap1-stimulated ARF1 GTP hydrolysis, GDP FP detection | inhibition, % at 16.5 µM | 360,000 compounds, 0.26% hits;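 active = inhibition above a per-plate limit, mean inhibition of low control wells plus 3 SD, cut at about 25% in these data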;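 also: 0% = DMSO wells with enzyme and 100% = wells lacking Arfgap1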
Target sequence (Q62848 1-136 limits assumed): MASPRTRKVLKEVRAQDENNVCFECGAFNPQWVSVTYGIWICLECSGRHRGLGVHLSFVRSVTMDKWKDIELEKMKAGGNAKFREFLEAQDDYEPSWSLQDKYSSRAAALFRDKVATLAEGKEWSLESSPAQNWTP
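Material: rat Arfgap1 catalytic domain, aa 1-136; also added: human ARF1(Δ1-17)-GTP substrate; compound dosing: one concentration, 16.5 µM, DMSO 1.26%; incubation: GTP hydrolysis reaction 2 h at 25 °C; measured by: Tracer-displacement fluorescence polarization with EDTA stop, 620/688 nm; evaluation: % inhibition from polarization; repeats: one replicate per compound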
ASAP1 inh – inhibitors of human ASAP1 ArfGAP activity, primary screen, biochemical, fluorescence polarization; AID 624377, 2012; 360,000 compounds, 0.19% hits; inhibition, % at 16.5 µM; ASAP1-stimulated ARF1 GTP hydrolysis, GDP FP detection; Arf-GAP with SH3 domain, ANK repeat and PH domain-containing protein 1 (Homo sapiens), …; in the data active = inhibition above about 25%;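 also: 0% = vehicle with enzyme and substrate and 100% = no enzyme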
Target sequence (Q9ULH1 325-724 limits assumed): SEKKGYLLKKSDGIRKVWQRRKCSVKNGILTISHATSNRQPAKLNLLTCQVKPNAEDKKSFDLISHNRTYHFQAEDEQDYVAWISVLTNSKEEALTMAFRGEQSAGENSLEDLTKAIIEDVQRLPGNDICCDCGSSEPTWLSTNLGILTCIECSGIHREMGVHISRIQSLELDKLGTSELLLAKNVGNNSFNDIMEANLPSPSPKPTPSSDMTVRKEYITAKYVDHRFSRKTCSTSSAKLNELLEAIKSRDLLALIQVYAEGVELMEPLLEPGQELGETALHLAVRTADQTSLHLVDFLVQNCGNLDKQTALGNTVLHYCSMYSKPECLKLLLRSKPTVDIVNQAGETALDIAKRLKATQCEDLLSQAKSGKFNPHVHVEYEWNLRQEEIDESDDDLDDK
NadD inh – inhibitors of S. aureus NadD, primary screen, biochemical, colorimetric, uHTS | inhibition, % at 20 µM | Nicotinate-nucleotide adenylyltransferase NadD (Staphylococcus aureus N315) | purified NadD enzyme, colorimetric absorbance read-out | 360,000 compounds, 0.78% hits; in the data active = inhibition above about 26%
rCAG RNA binder – binders of r(CAG) RNA repeats, primary screen, biochemical, fluorescence; AID 651821, 2012; inhibition, % at 3 µM; r(CAG) RNA repeat, TO-PRO-1 dye displacement fluorescence; 370,000 compounds, 1.3% hits;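 active = inhibition above the plate cutoff, the mean of all test compounds on that plate plus 3 SD, cut at about 35% in these data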;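 also: 0% = DMSO alone and 100% = 100 µM mitoxantrone as full dye displacement; higher means more dye released from RNA so lower well fluorescence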
rCAG binder conf – small molecules binding CAG repeat RNA – biochemical, fluorescence, confirmation; shares compounds with rCAG RNA binder; inhibition, % at 3 µM; 4,300 compounds, 70% hits; r(CAG) RNA repeat, TO-PRO-1 dye displacement fluorescence;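 active = inhibition above a per-plate cutoff, the mean inhibition of sample wells plus 3 SD, cut at about 35% in these data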;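 also: loss of TO-PRO-1 fluorescence as compound displaces dye from 1x1 AA loop RNA; 0% = DMSO only wells and 100% = 100 µM mitoxantrone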
dCAG dye counter – displacement of TO-PRO-1 from CAG DNA duplex, counter-screen for rCAG RNA repeat binder project, biochemical, fluorescence, TO-PRO-1 dye, d(CAG) DNA oligo. inhibition, % at 3 µM. 4,300 compounds, 94% hits. d(CAG) DNA oligo TO-PRO-1 dye displacement. shares compounds with rCAG RNA binder;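 active = inhibition above its plate's cutoff, the mean test-well inhibition plus 3 SD, cut at about 4.8% in these data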;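 also: 0% = DNA dye mix with DMSO and 100% = 100 µM mitoxantrone; hits displace the dye from DNA and so lower well fluorescence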
The depositor's hits bear a star; nt = no result given.

SMILES	ARFGAP1 inhibitor	ASAP1 inh	NadD inh	rCAG RNA binder	rCAG binder conf	dCAG dye counter
O=C(Nc1cccc(C(=O)Nc2ccccc2C(=O)O)c1)c1cccc(Cl)c1	5	-3	-1	60*	55*	18*
Cc1cc(-c2n[nH]c(=S)n2/N=C/c2ccc(Br)s2)n[nH]1	-2	-11	10	14	nt	nt
CSc1nnc(NC(=O)c2nc(S(=O)(=O)Cc3cccc(C)c3)ncc2Cl)s1	-18	-5	2	37*	25	4.5*
CN(C)c1ncnc2c1ncn2[C@H]1CN(Cc2ccc(-c3ccccc3)cc2)C[C@@H](CO)O1	6	10	-7	4	nt	nt
Cc1cc(OCC(=O)NC(Cc2c[nH]c3ccc(O)cc23)C(=O)O)c2c(C)c(C)c(=O)oc2c1 (stereo not drawn)	8	0	8	11	nt	nt
CCC(C(=O)Nc1ccc(C(=O)Nc2ccccc2C(=O)O)cc1)c1ccccc1 (stereo not drawn)	2	-3	-3	75*	67*	27*
CSCC[C@H](NC(=O)Cc1c(C)c2cc3c(C)c(C)oc3cc2oc1=O)C(=O)N[C@@H](C(=O)O)c1ccccc1	-22	-4	1	40*	47*	14*
c1ccc(Nc2cccc3c(Nc4ccccc4)cccc23)cc1	20	12	0	7	nt	nt
COc1cccc(NC(=O)C2CCCN2C(=O)NC2CCC(C)CC2)c1 (stereo not drawn)	nt	nt	nt	1	nt	nt
C/C(=N\NC(=O)c1cccc(S(=O)(=O)Nc2ccccc2Cl)c1)c1ccc(-n2ccnc2)cc1	-13	5	19	40*	45*	14*
N#Cc1c2nc3ccccc3nc2n2cc(NC(=O)c3ccc(F)cc3)ccc12	16	0	7	36*	42*	20*
Cc1ccc(C2=NOC(=O)/C2=C\c2ccc(C)o2)cc1	-7	-3	3	37*	15	6.8*
CCCCn1c(NC(=O)c2ccccc2Cl)c(C#N)c2nc3ccccc3nc21	8	21	19	91*	85*	58*
O=C(O)CN1C(=O)/C(=C/C=C/c2ccccc2)SC1=S	-2	-6	1	7	nt	nt
CCN(CC)C(=O)CSc1nc2c(sc(=S)n2-c2ccc(C)cc2C)c(=O)[nH]1	8	10	8	39*	46*	15*
Cc1cc(/C=N/NC(=O)C(O)(c2ccccc2)c2ccccc2)c(C)n1-c1cccc(C(=O)O)c1	-2	-1	21	41*	58*	26*
O=C(O)CSc1cc(C(=O)c2ccccc2O)cn2c(=O)c3c4c(sc3nc12)CCCC4	-13	4	18	47*	85*	61*
Cc1cccc(NC(=S)N(Cc2ccc(Cl)cc2)Cc2ccc(C(=O)O)cc2)c1	3	10	0	27	nt	nt
COc1ccc(C=NNc2ccc([N+](=O)[O-])cc2S(=O)(=O)Nc2ccccc2C(=O)O)cc1OC	0	1	16	90*	94*	75*
CCCC[C@@H]1C=C(C(=O)O)[C@H](c2ccc(Cl)cc2)N1S(=O)(=O)c1ccc(C)cc1	-1	1	4	58*	54*	20*
O=[N+]([O-])c1ccc(NCCCN2CCC(C(O)(c3ccccc3)c3ccccc3)CC2)cc1	nt	nt	nt	5	nt	nt
CN(C)S(=O)(=O)c1cccc(C(=O)Nc2cc3c(cc2C(=O)O)OCCCO3)c1	-6	9	-5	39*	29	5.2*
CCOc1ccc(-n2c(SCC(=O)Nc3ccc(S(=O)(=O)Nc4cc(C)nc(C)n4)cc3)nnc2-c2ccncc2)cc1	nt	nt	nt	20	nt	nt
CC1=CCC(C(=O)O)C(C(=O)Nc2ccc(-c3nc4ccc(C)cc4s3)cc2)C1 (stereo not drawn)	-8	-8	10	67*	73*	36*
COc1ccc(-n2c(SCC(=O)Nc3ccc(S(=O)(=O)Nc4cc(C)nc(C)n4)cc3)nnc2-c2ccco2)cc1	nt	nt	nt	34	nt	nt
SMILES	ARFGAP1 inhibitor	ASAP1 inh	NadD inh	rCAG RNA binder	rCAG binder conf	dCAG dye counter
Cc1cc(C(=O)OCC(=O)Nc2sc3c(c2C#N)CCC(C)C3)c2ccccc2n1 (stereo not drawn)	-15	-2	19	31	nt	nt
O=C1OC(c2cccs2)=N/C1=C/c1ccc(-c2cccc(C(=O)O)c2)o1	3	6	9	18	nt	nt
O=C(CCc1ccccc1)N[C@H]1[C@H](OCc2ccccc2)CCC[C@@]12C(=O)N(Cc1ccccc1)c1ccc(-c3ccsc3)cc12	nt	nt	nt	8	nt	nt
Cc1ccc2nc(-c3ccc(NS(=O)(=O)c4ccc(F)cc4)cc3)sc2c1	12	7	1	48*	60*	24*
CC(=O)Oc1ccc(C(=O)Nc2cccc(C(=O)Nc3ccccc3C(=O)O)c2)cc1	0	1	-11	50*	44*	12*
CCOc1cc(/C=C2\SC(=S)N(NS(=O)(=O)c3ccccc3)C2=O)ccc1O	-17	-5	-1	47*	28	8.6*
N#C/C(=C\c1ccc(C(=O)O)cc1)S(=O)(=O)c1cc(Br)ccc1Br	-10	20	0	55*	12	1
O=C(Nc1ccccc1N1CCOCC1)c1cccc2ccccc12	-7	-6	3	1	nt	nt
O=[N+]([O-])c1ccc(SN2CCCCC2)c([N+](=O)[O-])c1	-17	0	nt	1	nt	nt
N#Cc1ccccc1N1CCN(S(=O)(=O)c2ccc3c(c2)CCC(=O)N3)CC1	nt	nt	nt	-1	nt	nt
COc1ccc(-c2csc(NC(=O)Nc3ccccc3)n2)cc1	15	4	1	40*	14	16*
O=C(NCc1ccco1)C1CCCN(S(=O)(=O)c2ccc(F)cc2)C1 (stereo not drawn)	nt	nt	nt	4	nt	nt
O=S(=O)(Nc1cccc2c1ccc1cccn12)c1cccs1	-14	-7	6	38*	32	13*
COc1cc(NS(=O)(=O)c2ccc(NC(=O)COc3ccc(C)cc3)cc2)nc(OC)n1	0	-3	0	38*	27	10*
C=CCn1c(=O)/c(=C\c2ccccn2)s/c1=C(/C#N)C(=O)NCC1CCCO1 (stereo not drawn)	-6	2	-1	0	nt	nt
C/C(=N\N=C(/N)SC1CC(=O)N(c2ccccc2)C1=O)c1cccs1 (stereo not drawn)	3	-8	5	42*	35*	8.3*

Screening results: PubChem, several laboratories
